Bioassay records (PubChem)
Shown is part of a subset that was picked to be rich in hits.
UPR CHOP act = apoptotic UPR (CHOP) activation; activation, % at 10 µM; CHO-CHOP luciferase reporter, luminescence; percent of tunicamycin response over DMSO baseline; 330,000 tested, 0.34% active;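 active = at 10 µM dose, activation of 40% or more, normalized to positive control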;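 also: 100% = tunicamycin at 10 µg/mL and 0% = DMSO alone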
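Dosing – one dose, 10 µM in 0.5% DMSO · System – CHO-CHOP cells, stable luciferase reporter of PERK-eIF2a-CHOP signalling · Input – 500 cells/well · Control set – tunicamycin 10 µg/mL final as positive, DMSO-only wells as negative · Timing – 6 h compound treatment, 37 °C · Measure – % activation vs tunicamycin · Technique – luminescence read with Steady-Glo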
UPR XBP1 act = activators of adaptive arm of unfolded protein response (XBP1); activation, % at 20 µM; 330,000 tested, 0.33% active; CHO-XBP1 luciferase reporter, IRE1-XBP1 UPR activation, luminescence; percent of tunicamycin response, DMSO as zero;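 active = versus positive control, 20 µM dose yields 30% or more activation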;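 also: 100% = tunicamycin at 10 µg/mL and 0% = DMSO only wells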
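Test system: CHO-XBP1 luciferase reporter cells | Buffer or medium: Serum-containing F12 medium, 10% FBS | Schedule: 6 h compound exposure at 37 °C, 5% CO2 | Detection: Steady-Glo luciferase glow luminescence, 10 min after reagent addition | Read-out basis: Activation, % of tunicamycin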
CHOP inh = blocks CHOP induction under ER stress; CHO-K1 CHOP-promoter luciferase, tunicamycin-induced, 15-18 h; inhibition, % at 10 µM; 220,000 tested, 3.8% active;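 active = compounds that reduced the stress-induced luciferase reporter signal by more than about 70% of percent inhibition, limit read from the data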;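 also: 0% = tunicamycin plus vehicle and 100% = wells without tunicamycin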
FXN GAA850 act = activators of GAA850 frataxin (FXN) promoter; 360,000 tested, 0.56% active; activation, % at 6 µM; HEK293 lucGAA850 FXN promoter luciferase reporter, 24 h; percent of 10 µM SAHA response; AID 540364;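 active = activation above the average of all compounds screened plus 3 SD, cutoff fixed separately per campaign, cut at about 7.5% in these data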;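 also: 0% = DMSO wells and 100% = 10 µM SAHA wells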
* hit, by the source's call; . = no result shown.

SMILES | UPR CHOP act | UPR XBP1 act | CHOP inh | FXN GAA850 act
Cc1cc(C(=O)CSc2nc3ccccc3[nH]2)c(C)n1CC1CCCO1 (centres undefined) | -3.0 | -3.9 | 73.8* | -14.4
CCCCNC(=O)C1(C)CCCCN1C(=O)c1c(C)noc1C (centres undefined) | . | . | . | -0.6
O=C(COC(=O)c1c[nH]c2ccccc12)NC1CCCC1 | -0.6 | 4.6 | . | 3.1
Nc1nc(-c2ccccc2)c(-c2ccc([N+](=O)[O-])cc2)s1 | 4.1 | -0.5 | 74.2* | 2.6
Cc1cc(C)cc(OCC(=O)OC/C(O)=C(\C#N)c2nc3ccccc3[nH]2)c1 | 3.5 | -2.9 | 78.7* | 4.8
CN(C)CCNC(=O)c1cccc(-c2cccc3nncn23)c1 | . | . | . | -0.6
O=[N+]([O-])c1ccc(Cl)cc1C=NNc1ccccn1 | . | . | . | -2.3
NC(=O)c1ccc(C(F)(F)F)n(Cc2ccccc2Cl)c1=O | -0.9 | -1.8 | 92.5* | 5.1
O=C(NCc1ccccn1)c1cc2n(n1)C(C(F)(F)F)CC(c1ccco1)N2 (centres undefined) | -1.9 | -0.3 | 1.3 | -0.2
N#CC(C#N)=C(Nc1ccc(F)cc1)SCc1cccc(F)c1 | 2.7 | 2.4 | 85.0* | -7.3
Cc1cc(F)ccc1C(O)c1ncc(-c2cccc(OCc3ccccc3)c2)[nH]1 (centres undefined) | . | . | . | -1.3
COc1ccc(NC(=O)c2cc(-c3ccccc3O)n[nH]2)cc1Cl | 4.1 | 1.5 | . | 2.1
Cc1nn2c(N3CCOCC3)c3c(nc2c1-c1ccccc1)CCCC3 | 0.2 | -0.5 | 71.9* | 0.8
Cn1c(=O)oc2cc(S(=O)(=O)N3CCC(C(=O)NCc4cccs4)CC3)ccc21 | -0.7 | -2.5 | 74.7* | -0.2
N#CC1=C(N)c2ccccc2CC12CCCCC2 | -0.9 | -1.9 | 78.0* | 0.4
NC(=S)n1[nH]c(-c2ccc([N+](=O)[O-])cc2)c(N=Nc2cccc(Cl)c2)c1=O | 0.2 | -4.2 | 83.0* | -1.0
COc1ccc(-n2ncc3c(N4CCCCC4)ncnc32)cc1 | -11.0 | -8.9 | 89.1* | -12.9
O=C(Cn1cnc2sc(-c3ccccc3)cc2c1=O)NCCc1ccccc1 | -1.2 | -0.5 | 73.2* | 1.4
COc1cccc(NC(=O)CSc2nc3c(c(=O)n2C)SC(C)C3)c1 (centres undefined) | -1.0 | -1.0 | 78.7* | -1.8
O=C(Nc1nnc(-c2ccc3c(c2)CCCC3)o1)C1CCCCC1 | 0.6 | 5.7 | 84.5* | 1.1
COC(=O)c1ccc(NC(=S)N2CCN(Cc3ccc(Cl)cc3)CC2)cc1 | -2.7 | -2.4 | 89.2* | 4.6
CCCN(C(=O)c1ccco1)c1nnc(-c2ccncc2)s1 | -1.2 | 0.5 | 9.0 | -0.1
COc1ccc(C(=O)COC(=O)c2cc(=O)c3ccccc3o2)c(OC)c1 | . | . | . | 0.6
CC(=O)c1cccc(-c2ccnc3c2CC(C(=O)Nc2ccc(F)c(Cl)c2)O3)c1 (centres undefined) | . | . | . | -0.6
CCSc1nnc(NC(=O)NC(CC)(C(F)(F)F)C(F)(F)F)s1 | -3.9 | 4.6 | 90.2* | 1.8
SMILES | UPR CHOP act | UPR XBP1 act | CHOP inh | FXN GAA850 act
Cc1ccc(-n2c(C)cc(C(=O)COc3cccnc3[N+](=O)[O-])c2C)cc1 | -6.4 | -5.5 | 60.8 | -11.7
O=C(NCc1nnnn1-c1ccc(F)cc1)c1cc2ccccc2o1 | . | . | . | 1.5
CC(O)(c1ccccc1)c1nc(-c2ccc(S(C)(=O)=O)cc2)cs1 (centres undefined) | . | . | . | 0.3
Cc1c(C(=O)/C=C/c2ccccc2F)c2cc(O)ccc2n1C | . | . | . | 2.0
COc1ccc(N=Cc2nc(-c3ccccc3)oc2OC(=O)c2ccccc2)cc1 | 25.1 | 25.6 | 30.1 | 5.2
O=C(NCc1ccccc1)C1Cc2c(-c3ccc(Cl)cc3)ccnc2O1 (centres undefined) | . | . | . | -1.4
COc1ccc(/C=N\NC(=O)COc2ccccc2Cl)cc1Cn1nc(C)cc1C | 1.8 | 3.5 | 80.7* | -0.4
Cc1ccc(NC(=O)CCC(=O)c2ccc(F)cc2)cc1Cl | -1.1 | 0.6 | 79.4* | -1.1
Cc1ccc(Nc2nc3c(c(=O)[nH]2)CCCC3)cc1 | 1.5 | -1.2 | -4.1 | 5.3
CCOC(=O)c1c(C)[nH]c(C(=O)CSc2nc(C)cc(C)n2)c1C | -2.0 | 4.7 | 44.9 | 4.3
COC(=O)CN1C(=S)N(c2ccc(Cl)cc2)C(=O)C1CC(=O)Nc1ccc(Cl)cc1 (centres undefined) | 1.4 | -6.0 | 91.3* | -1.3
O=c1nccc(N/N=C/c2cccc(O)c2)[nH]1 | 2.2 | -1.1 | . | 0.9
